The target of experiment [1] is T1, Adenosine receptor A1 (Homo sapiens) (UniProt P30542).
T1 sequence (whole entry): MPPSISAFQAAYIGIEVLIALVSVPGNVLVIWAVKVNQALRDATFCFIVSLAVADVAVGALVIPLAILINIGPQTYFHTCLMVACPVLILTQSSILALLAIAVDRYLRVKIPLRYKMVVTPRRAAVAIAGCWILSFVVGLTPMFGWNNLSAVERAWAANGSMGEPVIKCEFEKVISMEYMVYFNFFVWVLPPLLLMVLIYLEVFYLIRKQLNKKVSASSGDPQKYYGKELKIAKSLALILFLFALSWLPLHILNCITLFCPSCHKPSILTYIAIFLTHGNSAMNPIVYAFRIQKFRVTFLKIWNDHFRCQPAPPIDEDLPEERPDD
Kind of experiment: Displacement of [3H]DPCPX from human Adenosine A1 receptor expressed in CHO cells at 1 uM after 60 mins. Type of experiment: cell-based. An outline of the steps: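 Competition binding on membranes from CHO cells expressing human A1, labelled with 2 nM [3H]DPCPX. Non-specific binding was defined with 10 µM R-PIA, and incubation was at 25 °C for 60 min. The value is percent inhibition of specific binding at 1 µM test compound (n = 2, average).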
(In a radioligand displacement assay an active substance lowers the binding of a labelled ligand.)

The target of another experiment is T2, Adenosine receptor A3 (Homo sapiens, UniProt P0DMS8).
T2 sequence (P0DMS8 whole entry): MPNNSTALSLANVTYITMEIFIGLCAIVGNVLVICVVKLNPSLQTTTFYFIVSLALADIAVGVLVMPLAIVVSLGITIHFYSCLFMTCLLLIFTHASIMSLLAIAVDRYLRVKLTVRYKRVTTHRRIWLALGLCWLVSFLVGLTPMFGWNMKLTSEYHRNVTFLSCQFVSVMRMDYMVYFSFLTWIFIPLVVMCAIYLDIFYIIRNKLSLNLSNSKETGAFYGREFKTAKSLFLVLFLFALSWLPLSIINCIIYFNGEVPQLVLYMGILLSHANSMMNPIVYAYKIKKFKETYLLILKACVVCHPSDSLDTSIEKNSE
Kind of experiment: Displacement of [3H]NECA from human Adenosine A3 receptor expressed in HeLa cells after 180 mins.

Experiment [2] deals with Adenosine receptor A2a (Homo sapiens) (UniProt P29274). Description: Displacement of [3H]ZM241385 from human Adenosine A2A receptor expressed in HeLa cells at 1 uM after 30 mins. In kind it is cell-based. Summed up: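 Membranes from HeLa cells expressing human A2A were labelled with 3 nM [3H]ZM241385, with non-specific binding defined by 50 µM NECA, and incubated at 25 °C for 30 min. The value is percent displacement of specific binding at 1 µM test compound (n = 2).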

In experiment [3] the target is T3, Adenosine receptor A2b (Homo sapiens) (UniProt P29275).
T3 sequence (whole entry): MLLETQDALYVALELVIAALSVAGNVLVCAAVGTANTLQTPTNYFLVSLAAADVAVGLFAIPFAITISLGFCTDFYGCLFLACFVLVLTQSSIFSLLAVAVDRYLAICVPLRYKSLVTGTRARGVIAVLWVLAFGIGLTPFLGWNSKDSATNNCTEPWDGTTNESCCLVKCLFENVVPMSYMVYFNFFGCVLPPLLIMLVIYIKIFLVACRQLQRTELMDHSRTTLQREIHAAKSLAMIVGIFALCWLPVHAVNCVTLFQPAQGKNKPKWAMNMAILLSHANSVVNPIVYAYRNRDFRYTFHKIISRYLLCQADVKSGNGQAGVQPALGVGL
Description: Displacement of [3H]DPCPX from human Adenosine A2B receptor expressed in HEK293 cells at 1 uM after 30 mins. In kind it is cell-based. Summed up: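 Membranes from HEK-293 cells expressing human A2B were labelled with 35 nM [3H]DPCPX, with non-specific binding defined by 400 µM NECA, and incubated at 25 °C for 30 min.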

Experiment [4] addresses T4, Adenosine receptor A2b (Homo sapiens, UniProt P29275).
T4 sequence (P29275 whole entry): T3 sequence (whole entry)
Description: Displacement of [3H]OSIP339391 from human recombinant Adenosine A2B receptor expressed in HEK293 cells after 60 mins. In kind it is cell-based.

The target of experiment [5] is T5, Adenosine receptor A3 (Homo sapiens) (UniProt P0DMS8).
T5 sequence (whole entry): T2 sequence (P0DMS8 whole entry)
Description: Displacement of [3H]NECA from human Adenosine A3 receptor expressed in HeLa cells at 1 uM after 180 mins.

The target of experiment [6] is T3, Adenosine receptor A2b (Homo sapiens). Kind of experiment: Antagonist activity at human Adenosine A2B receptor expressed in HEK293 cells assessed as inhibition of NECA-induced cAMP production preincubated for 15 mins followed by NECA addition measured after 15 mins by enzyme immunoassay. In kind it is functional, cell-based. Summed up: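 HEK293 cells seeded at 10000 cells/well and grown at 37 °C, 5% CO2 in EMEM F-12 with 10% FCS and 1% L-glutamine. After washing, cells were preincubated 15 min at 37 °C with compound and 30 µM rolipram in EMEM-F12/25 mM HEPES pH 7.4. NECA was then added for 15 min at 37 °C. cAMP was read by enzyme immunoassay after kit lysis; n = 3, each in duplicate.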
In general terms: Cyclic AMP is a second messenger, typically raised through Gs and lowered through Gi signalling.

The target in experiment [7] is T4, Adenosine receptor A2b. Description: Displacement of [3H]DPCPX from human Adenosine A2B receptor expressed in HEK293 cells after 30 mins. In kind it is cell-based.

Consider 13 compounds from ChEMBL document CHEMBL3784997 (J Med Chem, 2016).

The Ki is a dissociation constant, usually derived from enzyme kinetics or from competition with a known ligand. Usually Kb stands for the equilibrium dissociation constant of an antagonist, usually derived from a functional assay.

Sequence of Adenosine receptor A2a (Homo sapiens) (P29274 whole entry): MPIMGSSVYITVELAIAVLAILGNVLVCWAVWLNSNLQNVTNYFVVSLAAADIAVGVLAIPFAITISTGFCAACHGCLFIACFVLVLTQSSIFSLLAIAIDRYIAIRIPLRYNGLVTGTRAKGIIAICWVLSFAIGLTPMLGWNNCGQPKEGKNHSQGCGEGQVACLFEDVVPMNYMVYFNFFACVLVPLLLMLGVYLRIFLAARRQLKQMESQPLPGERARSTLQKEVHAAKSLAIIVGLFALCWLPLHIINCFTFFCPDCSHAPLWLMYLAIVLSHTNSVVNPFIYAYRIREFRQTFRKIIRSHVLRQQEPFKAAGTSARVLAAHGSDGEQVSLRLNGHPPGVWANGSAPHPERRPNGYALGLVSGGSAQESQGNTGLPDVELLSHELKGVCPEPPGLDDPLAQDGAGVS

`CCOC(=O)C1=C(C)Nc2nccn2C1c1cccs1` (racemic): the values for the Activity in experiment [1], in experiment [2] and in experiment [3] were 2%, 2% and 8%, respectively. For the same compound, the affinity on Adenosine receptor A3, expressed as Ki, was 4610 nM.

With `CC(=O)NCCNc1nc(-c2ccccc2)nc2nc(C(=O)N3CCN(CCCc4ccccc4)CC3)[nH]c12`, at Adenosine receptor A2b [4], the inhibition constant Ki came to 0.5 nM.

As to `CC1=C(C(=O)OC(C)C)C(c2ccco2)n2c(nc3ccccc32)N1` (racemic), the Activity in experiment [5] came to 2%; in experiment [1] it was 20%; in experiment [2], 25%. Also, the Kb in experiment [6] was determined as 27 nM.

`CC1=C(C(=O)OC(C)C)C(c2ccco2)n2ncnc2N1` (racemic): the Activity came to 2% in experiment [5], 2% in experiment [1] and 5% in experiment [2]. In addition, the Kb in experiment [6] is 266 nM. This compound came in with an inhibitory constant (Ki) at Adenosine receptor A2b [7] of 55.6 nM.

As for `CC1=C(C(=O)OC(C)C)C(c2cccs2)n2c(nc3ccccc32)N1` (racemic), the figures for the Activity in experiment [5], in experiment [1] and in experiment [2] were 3%, 1% and 17%, respectively. The inhibition constant Ki at Adenosine receptor A2b [7] was 371 nM.

In the case of `CC1=C(C(=O)OC(C)C)C(c2cccs2)n2ccnc2N1` (racemic), the values for the Activity in experiment [5], in experiment [1] and in experiment [2] were 5%, 3% and 3%, respectively. The same compound had a Ki at Adenosine receptor A2b [7] of 728 nM.

`CC1=C(C(=O)OC(C)C)C(c2ccoc2)n2ncnc2N1` (racemic): the Activity worked out at 20% in experiment [5], 2% in experiment [1] and 2% in experiment [2]. On Adenosine receptor A2b [7], the affinity corresponds to a Ki of 350 nM.

On to `CCOC(=O)C1=C(C)NC(=O)CC1c1ccco1` (racemic), for which the Activity in experiment [5] worked out at 24%; in experiment [1], 22%; in experiment [2], 13%. For the same compound, the Ki at Adenosine receptor A2b [7] stood at 2540 nM.

For the compound `CCOC(=O)C1=C(C)Nc2nccn2C1c1ccco1` (racemic), the Activity in experiment [5] is 6%; in experiment [1], 2%; in experiment [2], 5%. At Adenosine receptor A2b [7], the Ki worked out at 108 nM.

In the case of `CC1=C(C(=O)OC(C)C)C(c2ccco2)n2ccnc2N1` (racemic), the Activity is 2% in experiment [5], 3% in experiment [1] and 4% in experiment [2]. This compound also had an inhibitory constant (Ki) at Adenosine receptor A2b [7] of 85.6 nM.

Regarding `CCOC(=O)C1=C(C)Nc2nc3ccccc3n2C1c1cccs1` (racemic), the Activity in experiment [5] was found to be 1%; in experiment [1], 8%; in experiment [2], 16%. Further, the inhibition constant Ki at Adenosine receptor A2b [7] amounted to 485 nM.

As for `CC1=C(C(=O)OC(C)C)C(c2ccsc2)n2c(nc3ccccc32)N1` (racemic), the Activity in experiment [5] came to 21%; in experiment [1], 11%; in experiment [2] it was 3%. At Adenosine receptor A2b [7], this compound gave an inhibition constant Ki of 29.3 nM.

On to `CC1=C(C(=O)OC(C)C)C(c2ccoc2)n2c(nc3ccccc32)N1` (racemic), for which the Activity in experiment [5] is 2%; in experiment [1], 12%; in experiment [2], 22%. At Adenosine receptor A2b [7], this compound came in with an inhibition constant (Ki) of 11.4 nM.
